From PMC8494022 (Chemical Science, 2021)

What was measured:
CT26 cells [1] = assay: Cellular uptake of FITC-labeled albumin with endocytosis inhibitors; format: cell-based, murine (Balb/c); conditions: 1 h inhibitor pretreatment, uptake after 3 h
[2] = cited from earlier work
CT26 cells [3] = assay: Cellular platinum uptake determined by ICP-MS; format: cell-based, murine (Balb/c); conditions: MβCD, CHP, EIPA 1 h pretreatment, uptake after 3 h
CT26 cells [4] = assay: Cytotoxicity, MTT-based cell viability assay; design: species or system murine (Balb/c)
In short: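 MTT-based viability of CT26 cells after 72 h drug exposure, alone or with 100 μM ascorbic acid co-treatment. Values are means ± SD of one representative experiment run in triplicates.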

CT26 tumors [5] = assay: Allograft anticancer activity experiments; format: in vivo; conditions: CT26-bearing BALB/c mice
In short: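 CT26 allografts in immune-competent BALB/c mice; test compounds and oxaliplatin given i.v. twice weekly for two weeks at doses equimolar to 9 mg kg−1 oxaliplatin. Body weight was followed. Tumor growth is reported as mean ± SEM and compared by two-way ANOVA. Overall survival was plotted as Kaplan–Meier curves and compared by log-rank test with Mantel–Cox posttest.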

CT26 tumors [6] = assay: Histological evaluation of treated tumors; format: in vivo, Balb/c mice; conditions: tumors day 12, H&E-stained
In short: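 CT26-bearing BALB/c mice dosed i.v. twice weekly for two weeks, equimolar to 9 mg kg−1 oxaliplatin. Tumors were collected on day 12, 24 h after the last dose. Apoptotic and mitotic cells were counted in H&E sections. Percentages of cleaved caspase-3-positive and Ki-67-positive cells were scored by image analysis. One-way ANOVA with Dunnett's test.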

[7] = Pharmacokinetic of single dose in serum; format: in vivo, Balb/c mice
In short: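 Naive BALB/c mice (n = 4 per group) received a single i.v. dose equimolar to 9 mg kg−1 oxaliplatin. Serum was sampled between 0.08 h and 336 h, and serum versus blood clot was compared at 24 h. Platinum was quantified by ICP-MS and used for concentration–time curves, AUC and terminal elimination half-life.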

[8] = Reduction kinetics with ascorbic acid by NMR; format: physicochemical; conditions: 100 μM, ascorbic acid 10 eq., cell-free, pD 7.4, 37°C

**Q.** Which “impact on uptake of FITC-labeled albumin” value (CT26 cells [1]) does the source give for `CCN(c1nc(N)c(C(=O)NC(=N)N)nc1Cl)C(C)C` [EIPA, 5-(N-ethyl-N-isopropyl)amiloride] here?
**A.** had no impact on albumin uptake

**Q.** Which “concentration in blood, share of the initial amount” value ([2]; 15 min after i.v. injection) does the source give for `COc1cccc2c1C(=O)c1c(O)c3c(c(O)c1C2=O)C[C@@](O)(C(=O)CO)C[C@@H]3O[C@H]1C[C@H](N)[C@H](O)[C@H](C)O1` [doxorubicin] here?
**A.** less than 2%

**Q.** And the “in vivo elimination half-life” value [2]?
**A.** in the order of minutes

**Q.** Which “impact on uptake of FITC-labeled albumin” value (CT26 cells [1]) does the source give for methyl-β-cyclodextrin [MßCD] here?
**A.** significantly reduced

**Q.** With `COc1cccc2c1C(=O)c1c(O)c3c(c(O)c1C2=O)C[C@@](O)(/C(CO)=N/NC(=O)CCCCCN1C(=O)C=CC1=O)C[C@@H]3O[C@H]1C[C@H](N)[C@H](O)[C@H](C)O1` [aldoxorubicin] as the molecule, how does the “in vivo elimination half-life” value [2] read?
**A.** 2.3 h

**Q.** And the “time at which tumor accumulation reached a plateau” value ([2]; no further increase during the next 24 h)?
**A.** 2 h

**Q.** Which results are given for `O=C1[O][Pt]2([NH][C@@H]3CCCC[C@H]3[NH]2)[O]C1=O` [oxaliplatin]?
**A.** impact of endocytosis inhibitors on cellular drug uptake (CT26 cells [3]): neither accumulation of oxaliplatin nor KP2157 were affected by endocytosis inhibition; impact of ascorbic acid co-treatment on activity (cell viability) (CT26 cells [4]; 100 μM AA, 72 h): no relevant impact; IC50 (CT26 cells [4]; after 72 h): ~3.5 µM; impact on tumor growth (CT26 tumors [5]; i.v. twice a week for two weeks, equimolar to 9 mg kg−1 oxaliplatin): significant activity; day at which treated tumors progressed again (CT26 tumors [5]; same scheme): ~15 days; change of mitotic cells (CT26 tumors [6]): significant increase of mitotic cells; serum concentration at first sampling time point relative to KP2156 ([7]; 5 min, equimolar application): drastically lower than for KP2156; total clearance relative to KP2156 ([7]; single i.v. dose): at least one order of magnitude higher than that of KP2156; terminal elimination half-life (t ½) ([7]; single i.v. dose equimolar to 9 mg kg−1 oxaliplatin): 32.5 h

**Q.** For `CC(=O)[O][Pt]([NH2])([Cl])([Cl])([NH]C1CCCCC1)[O]C(C)=O` [Satraplatin, satraplatin], which “time to complete reduction” value [8] is on record?
**A.** < 24 h
